Source: PubChem (several laboratories)
Hits are enriched below; roughly 2.4% of the tested compounds scored in any of these assays.
Dynein cargo inh: dynein cargo transport inhibition. 3617.4 mouse cells, GR-EGFP nuclear translocation imaging; test concentration mostly 20 µM; stimulated with dexamethasone, 1 µM; stronger effect = lower value. z-score, hits read low. 220,000 compounds, 0.47% hits. AID 1381;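 active = plate z-score of nuclear minus cytoplasmic receptor signal below a set negative limit, without overly bright fluorescence or cell loss, cut at about -3.5 in these data, passing the limit was not always enough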;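 note: z-score of nuclear minus cytoplasmic ring GR-EGFP intensity difference per well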
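Also added: dexamethasone, 1.0 µM final. Medium: tet-free, stripped-serum medium. Detection: fixed, Hoechst-stained cells imaged at 10x for EGFP. Read-out: nuclear-to-cytoplasmic GR-EGFP distribution per well. Times: induction 48 h, compound 1 h, agonist 30 min.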
Autophagy mod: modulators of autophagy; MEF GFP-LC3 puncta imaging; test concentration mostly 10 µM; calls only at 10 µM (by protocol); 190,000 compounds, 0.98% hits; AID 463193;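 active = percentage of spot-positive cells more than 3 SD above its plate mean, without a fluorescence outlier flag or 80% toxicity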;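 note: spot-positive cell cutoff set from DMSO-treated cells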
L929 necroptosis: blocks zVAD induced death of L929 cells | L929 zVAD necroptosis rescue, ATP luminescence, 24 h; with zVAD 60 µM | viability rescue, % at 10 µM | 220,000 compounds, 0.38% hits | AID 1377;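 active = activation, scaled between plate controls, above about 75%, limit read from the data; inactive = activation under that limit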;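 note: 0% = zVAD with DMSO and 100% = DMSO alone without zVAD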
Mdm2 ligase inh: blocks human Mdm2 ubiquitin ligase activity. Q00987. cell-based MDM2 ubiquitination luciferase reporter, 2 h; 0 = plate control, 100 = twice control, blank-subtracted. signal enhancement, % at 5 µM. 210,000 compounds, 0.11% hits;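 active = signal enhancement of 30% or more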;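 note: luminescence tracks abundance of the self-degrading MDM2-luciferase fusion protein; higher signal means inhibition of MDM2 E3 ligase activity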
Target sequence (Q00987 whole entry, looked up, the tested form may be a part): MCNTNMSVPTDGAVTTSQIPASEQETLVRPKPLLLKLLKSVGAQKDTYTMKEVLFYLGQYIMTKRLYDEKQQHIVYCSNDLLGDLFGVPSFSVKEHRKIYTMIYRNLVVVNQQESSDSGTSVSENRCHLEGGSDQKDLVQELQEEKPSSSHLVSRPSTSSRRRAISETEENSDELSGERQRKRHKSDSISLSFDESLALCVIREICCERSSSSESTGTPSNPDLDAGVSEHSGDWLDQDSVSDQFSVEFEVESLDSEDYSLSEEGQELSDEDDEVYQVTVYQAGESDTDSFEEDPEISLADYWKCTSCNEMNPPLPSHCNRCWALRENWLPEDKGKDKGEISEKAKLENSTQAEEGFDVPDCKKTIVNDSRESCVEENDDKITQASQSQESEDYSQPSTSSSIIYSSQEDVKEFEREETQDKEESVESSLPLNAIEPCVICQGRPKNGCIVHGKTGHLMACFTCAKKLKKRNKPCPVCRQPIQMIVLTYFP
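Material: stable MDM2–luciferase fusion reporter cells / Quantity: 2000 cells/well / Dosing: single 5 µM compound dose, 0.2% final DMSO / Buffer or medium: DMEM / Schedule: 4 h cell settling then 2 h compound exposure, 37 °C / Detection: luminescence with SteadyLite reagent, 15 min at room temperature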
TNF necrop inh: TNF-alpha cell death inhibition in Jurkat FADD-/- cells; Jurkat FADD-/- TNF necroptosis rescue, ATP luminescence, 24 h; 0 = TNF only, 100 = no-TNF cells; activation (protection from cell death), % at 10 µM; 220,000 compounds, 0.068% hits; AID 463075;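 active = activation, meaning protection from cell death, of at least 50% relative to plate controls; inactive = activation below 50%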;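 note: necroptosis triggered by 40 ng/mL TNF-alpha added together with compound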
Hck Nef HTS: blocks Nef-activated human Hck kinase; P08631; Recombinant Hck-YEEI plus Nef, Z-Lyte FRET kinase assay; inhibition, % at 20 µM; 220,000 compounds, 0.68% hits;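 active = Hck-Nef kinase inhibition above about 50%, limit read from the data; inactive = inhibition below that limit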;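 note: 0% = DMSO with Hck plus Nef and 100% = Hck alone without Nef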
* hit, by the source's call; i = inactive; . = not tested or not shown; + = active, no number.

SMILES	Dynein cargo inh	Autophagy mod	L929 necroptosis	Mdm2 ligase inh	TNF necrop inh	Hck Nef HTS
O=C1C(=Cc2cccn2-c2ccc(O)cc2)C(=O)c2ccccc21	1.43	+	-0.3	-24.0	1.2	14.1
COc1ccc(NC2=NCC(Cc3ccc(Br)cc3)S2)cc1 (configuration not stated)	-0.612	i	3.1	-4.1	15.7	4.6
Cc1cccc(CN2CCCC(C(=O)c3ccc4c5c(cccc35)CC4)C2)n1 (configuration not stated)	-0.787	i	-1.3	6.0	2.4	153.6*
O=S(=O)(Nc1ccccc1)c1ccc2c(c1)CCO2	-1.69	.	9.3	-13.1	51.6*	6.8
O=C(CSc1nnc(-c2ccncc2)n1CC1CCCO1)Nc1ccccc1Cl (configuration not stated)	-0.476	i	-0.2	0.4	1.1	22.2
O=C1CCCN1c1nccs1	0.691	i	-0.3	-3.3	-0.5	11.1
CCOc1ccc(NC(=O)Nc2ccccc2SC)cc1	-0.926	i	3.2	-16.9	-1.1	9.7
O=C(CSc1n[nH]c(=O)[nH]c1=O)Nc1ccc(C(=O)O)cc1	0.929	i	0.4	-36.2	0.1	-1.8
CC(NC(=O)Cn1ncc(Cl)c(Cl)c1=O)C12CC3CC(CC(C3)C1)C2 (configuration not stated)	-3.44	i	-0.7	99.1*	-11.5	19.7
Cc1ccc(-c2nnnn2-c2ccc(C)cc2)cc1	0.118	i	-0.5	-11.0	0.0	-5.3
CCOC(=O)C1=C(C)NC(=O)NC1c1ccoc1 (configuration not stated)	-0.549	i	0.5	-4.9	-1.0	-0.2
CCn1nc(C)cc1C(=O)n1nc(C)c(Sc2ncccn2)c1C	0.135	.	1.0	-12.3	2.3	4.1
CCN1C(=O)C(O)(C2COC(C)(C)CC2=O)c2ccccc21 (configuration not stated)	0.188	i	-0.3	5.7	-1.3	0.4
CCn1ncc(CN2CCCC(C(=O)c3cccc(OC(C)C)c3)C2)c1C (configuration not stated)	-0.359	i	0.2	-13.5	0.5	0.4
COc1c2ccccc2c(OC)c2ccccc12	1.14	+	0.9	-8.4	0.0	43.0
CC1CCCC(NCC(O)COC(c2ccc(F)cc2)c2ccc(F)cc2)C1C (configuration not stated)	0.522	+	7.4	-18.2	2.1	19.8
COc1ccc(-c2nc3scc(-c4ccc(OC)c(OC)c4)c3c(=O)o2)cc1	-0.65	+	0.8	-11.9	0.1	5.8
COCCNC(=O)C(=O)NCC1OCCCN1S(=O)(=O)c1cccs1 (configuration not stated)	-0.561	i	0.2	-3.6	0.6	-0.3
COCCCN(C(=S)NC(=O)C(C)(C)C)c1c(N)n(Cc2ccccc2)c(=O)[nH]c1=O	0.634	.	-0.5	-12.8	0.2	-1.5
COc1ccc(Br)cc1/C=C/C(=O)c1ccc(NC(C)=O)cc1	-3.51*	i	87.8*	-11.8	-7.2	1.3
CCOc1c(Cl)cc(C(=O)Nc2cccc(C(=O)O)c2)cc1Cl	-0.625	i	2.2	-18.4	-1.0	22.6
Cn1c(-c2c(N)n(CCCc3ccccc3)c3nc4ccccc4nc23)nc2ccccc21	-1.41	+	1.4	.	-0.2	-1.2
COc1cccc(/C=N/Nc2nccnc2Cl)c1O	1.99	+	39.9	-67.4	-13.1	24.0
Cc1ccc2[nH]c3c(N4CCN(Cc5ccccc5)CC4)ncnc3c2c1	-0.246	i	2.4	-23.7	-7.3	2.1
CCC(C)NC(=O)CCC(=O)Nc1ccc2nc(N3CCOCC3)cc(C)c2c1 (configuration not stated)	0.196	i	2.8	-17.6	-0.7	3.0
SMILES	Dynein cargo inh	Autophagy mod	L929 necroptosis	Mdm2 ligase inh	TNF necrop inh	Hck Nef HTS
c1cc2c(cc1C1CCCCC1)c1c3n2CCCNC3CCC1 (configuration not stated)	-5.84	+	-4.0	-3.5	-16.5	7.1
Cc1cc(C)c(C)c(S(=O)(=O)N[C@@H](C)C(=O)OCC(N)=O)c1C	0.911	i	1.4	4.5	-2.3	12.9
CCOC(=O)Cc1csc(NC(=O)CCCCCN2C(=O)c3ccccc3C2=O)n1	0.129	i	0.3	0.0	-0.3	0.7
Cc1c(Cl)c(C(F)F)nn1CC(=O)NC1C(=O)N2C(C(=O)O)=C(CSc3nnnn3C)CSC12 (configuration not stated)	-0.604	i	-0.4	-28.9	0.0	20.0
O=[N+]([O-])c1cc(Oc2cccnc2)cc([N+](=O)[O-])c1	1.65	+	-0.2	-5.0	-0.1	-2.5
O=C(Oc1cc2oc(=O)c3c(c2cc1Cl)CCCC3)c1ccco1	-0.348	i	-0.1	-14.7	-1.1	82.8*
CC(=O)Oc1ccc2c(=O)c(Oc3ccccc3)coc2c1OC(C)=O	-0.888	+	0.8	-9.2	-2.1	11.8
CCCC1=Nc2cc(C(=O)NCCCOCC)ccc2Sc2ccccc21	1.6	i	0.7	-1.3	-18.0	-3.1
O=c1oc2cc(S(=O)(=O)NCCCO)ccc2c2ccc(S(=O)(=O)NCCCO)cc12	-0.92	.	0.1	-3.8	2.5	20.7
C/C(=N\NC(=O)c1cc(-c2cccs2)nc2ccccc12)c1ccccn1	0.822	+	50.8	-4.8	-11.8	4.1
COc1cc(C(=O)OCC(=O)NC(=O)C2CCCCC2)ccc1OC(F)F	-0.178	i	1.2	2.5	0.1	20.9
CCn1nc(-c2ccccc2)c2nc3ccccc3nc21	-4.48	+	0.4	-19.5	-2.7	-0.7
O=[N+]([O-])c1ccc(N/N=C/c2sc(N3CCOCC3)nc2-c2ccccc2)c(S(=O)(=O)Nc2ccccc2Cl)c1	-3.52	+	1.0	.	0.9	31.7
Cc1cccc(NC(=O)c2ccc(NCCc3ccccc3)c([N+](=O)[O-])c2)c1	-1.53	+	0.2	.	1.5	2.8
CC(=O)Oc1cc2oc(=O)cc(C)c2cc1Cl	0.247	.	0.4	-36.0	1.1	+
O=C(COc1ccccc1-c1ccccc1)N/N=C/c1cccc2ccccc12	0.484	+	0.0	-8.0	-19.5	-1.0
Cc1nnc2sc(-c3ccc(NC(=O)c4ccc(-c5ccc(Cl)cc5Cl)o4)cc3)nn12	0.808	i	0.6	.	-0.1	86.7*
COc1ccc(C2=NOC(C(=O)NCc3cccs3)C2)cc1 (configuration not stated)	0.552	+	1.0	-4.7	-5.8	0.8
CC(=O)c1ccc(OCCCC(=O)Nc2ccc(C)c(S(=O)(=O)N(C)C)c2)cc1	-0.9	i	1.1	-9.6	1.4	1.3
O=C(/C=C/c1cccs1)Nc1cccc(NC(=O)/C=C/c2cccs2)n1	-0.454	i	20.9	-18.5	-1.0	1.6
CCCNC(=O)Cn1c(-c2ccc(F)cc2)cc(C(=O)OCC)c1C	2.96	+	-0.5	-9.2	0.9	22.8
